Source: ChEMBL document CHEMBL3351411, “Identification and synthesis of quinolizidines with anti-influenza a virus activity” (ACS Med Chem Lett, 2014)
pEC50: −log10 of the molar value. Calls of active or inactive are those of the source. No cut-off for these calls is given here.

Assays:
[1] = Cytotoxicity against MDCK cells assessed as reduction in cell viability after 48 hrs by CellTiter-Glo assay; format: cell-based, Canis lupus familiaris; details: dog
Procedure, shortened: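 Uninfected MDCK cells were exposed to compound. CC50 is the concentration that reduced cell viability by 50%.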

Influenza A virus = assay: Antiviral activity against Influenza A virus (A/Puerto Rico/8/34(H1N1)) infected in MDCK cells assessed as inhibition of virus-induced cytocidal activity after 48 hrs by CellTiter-Glo assay; format: functional, organism-based; details: A/Puerto Rico/8/1934(H1N1)
Procedure, shortened: (§1)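 MDCK cells infected with PR8 (mouse-adapted A/Puerto Rico/8/1934) or VR1679 at MOI = 1 and treated with compound at various concentrations for 2 days. Percent protection from virus killing was calculated by a formula. EC50 is the concentration giving 50% protection from the cytocidal effect. Values are mean ± SD of three independent experiments.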

Influenza A virus H3N2 [2] = assay: Antiviral activity against Influenza A virus H3N2 VR1679 infected in MDCK cells assessed as inhibition of virus-induced cytocidal activity compound treated 2 hrs post infection by time of addition assay; format: functional, organism-based
Procedure, shortened: (§2)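 Time-of-addition assay: MDCK cells infected with VR1679 at MOI = 0.1, with compound added before infection or at various times post-infection. Percent protection of cells from virus killing was calculated by a formula. Data are the average of two independent experiments.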

Influenza A virus H3N2 [3] = assay: Antiviral activity against Influenza A virus H3N2 VR1679 infected in MDCK cells assessed as inhibition of virus-induced cytocidal activity after 48 hrs by CellTiter-Glo assay; format: functional, organism-based; procedure, shortened: as §1
Influenza A virus H3N2 [4] = assay: Antiviral activity against Influenza A virus H3N2 VR1679 infected in MDCK cells assessed as inhibition of virus-induced cytocidal activity pretreated with compound before infection by time of addition assay; format: functional, organism-based; procedure, shortened: as §2
MDCK = assay: Binding affinity to recombinant Influenza A virus (A/Puerto Rico/8/1934(H1N1)) nucleoprotein in culture medium assessed as protection from Influenza A virus H3N2 VR1679-induced MDCK cytocidal activity after 2 days by CellTiter-Glo assay; format: cell-based
Procedure, shortened: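 MDCK cells infected with VR1679 at MOI = 1, treated with compound with or without recombinant A/Puerto Rico/8/1934 NP at 500 μg/mL in the culture medium. Percent protection from virus killing was read 2 days after infection. Values are mean ± SD of three independent experiments.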

Influenza A virus H3N2 [5] = assay: Antiviral activity against Influenza A virus H3N2 VR1679 infected in MDCK cells assessed as inhibition of virus-induced cytocidal activity compound treated 6 hrs post infection by time of addition assay; format: functional, organism-based; procedure, shortened: as §2
Influenza A virus H3N2 [6] = assay: Antiviral activity against Influenza A virus H3N2 VR1679 infected in MDCK cells assessed as inhibition of virus-induced cytocidal activity compound treated 4 hrs post infection by time of addition assay; format: functional, organism-based; procedure, shortened: as §2
Influenza A virus H3N2 [7] = assay: Antiviral activity against Influenza A virus H3N2 VR1679 infected in MDCK cells assessed as inhibition of viral nucleoprotein production at 10 uM after 6 hrs by immunostaining-based confocal microscopy; format: functional, organism-based
Procedure, shortened: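 VR1679 infected MDCK cells at MOI = 1 with compound at 10 μM for 6 h. Cells were immunostained with FITC-conjugated anti-NP antibodies and DAPI for nuclei, and viral NP was imaged by laser-scanning confocal microscopy. Infected cells without compound served as controls.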

[8] = Selectivity ratio of EC50 for Influenza A virus (A/Puerto Rico/8/34(H1N1)) infected in MDCK cells to EC50 for Influenza A virus H3N2 VR1679 infected in MDCK cells; format: functional

Compound | CC50 at 48 h [1] [µM] | pEC50 (Influenza A virus) | also measured
CN1CCC[C@H]2C[C@H]3C[C@H](CN4CCCC[C@H]34)[C@@H]21 | > 80 | 5.09 | –
C1=C2CCCN(CC3CCC3)[C@H]2[C@@H]2C[C@H]1[C@H]1CCCCN1C2 | > 80 | 4.73 | –
O=C(c1ccc(C(=O)N2CCCC3=C[C@H]4C[C@H](CN5CCCC[C@H]45)[C@@H]32)s1)N1CCCC2=C[C@H]3C[C@H](CN4CCCC[C@H]34)[C@@H]21 | > 80 | 5.62 | –
C1CCN2C[C@@H]3C[C@@H](CN4CCCC[C@H]34)[C@H]2C1 | > 80 | 4.67 | –
C1=C2CCCN(CC3CC3)[C@H]2[C@@H]2C[C@H]1[C@H]1CCCCN1C2 | > 80 | 4.82 | –
CN1CCCC2=C[C@H]3C[C@H](CN4CCCC[C@H]34)[C@@H]21 | > 80 | 5.02 | –
C1CN[C@@H]2C(C1)C[C@H]1C[C@@H]2CN2CCCC[C@H]12 (mixture of isomers) | > 80 | 4.95 | –
C1=C2CCCN(CC3CCCCC3)[C@H]2[C@@H]2C[C@H]1[C@H]1CCCCN1C2 | > 80 | 4.53 | –
CC(C)CN1CCCC2=C[C@H]3C[C@H](CN4CCCC[C@H]34)[C@@H]21 | > 80 | 4.46 | –
C1CCN2C[C@@H]3C[C@@H](CN4CCCC[C@@H]34)[C@H]2C1 [SPARTEINE] | > 80 | 4.71 | –
CN1CC2CC(C1)c1cccc(=O)n1C2 (configuration not stated) | > 80 | < 4.10 | –
NC12CC3CC(CC(C3)C1)C2 [AMANTADINE] | > 80 | < 4.10 | –
O=C1CCC[C@@H]2[C@H]3CCC[N+]4([O-])CCC[C@@H](CN12)[C@@H]34 (some centres not stated) [OXYMATRINE] | > 80 | < 4.10 | –
O=C(NCCN1CCCC2=C[C@H]3C[C@H](CN4CCCC[C@H]34)[C@@H]21)c1ccccc1F | > 80 | 5.26 | –
O=c1cccc2n1C[C@@H]1CNC[C@H]2C1 [CYTISINICLINE] | > 80 | < 4.10 | –
O=C1CCC[C@@H]2[C@H]3CCCN4CCC[C@@H](CN12)[C@@H]34 [MATRINE] | > 80 | < 4.10 | –
CN1CCC[C@@H]2C[C@H]3C[C@H](CN4CCCC[C@H]34)[C@@H]21 | > 80 | 5.21 | inhibition (Influenza A virus H3N2 [2]): Active; inhibition (Influenza A virus H3N2 [3]): Active; inhibition (Influenza A virus H3N2 [4]): Active; Activity (MDCK): Active; inhibition (Influenza A virus H3N2 [5]): inactive; inhibition (Influenza A virus H3N2 [6]): Active; inhibition (Influenza A virus H3N2 [7]): Active
CCN1CCCC2=C[C@H]3C[C@H](CN4CCCC[C@H]34)[C@@H]21 | > 80 | 5.11 | –
C1=C2CCCN[C@H]2[C@@H]2C[C@H]1[C@H]1CCCCN1C2 | > 80 | 4.84 | –
Cc1onc(-c2ccccc2)c1C(=O)N1CCN(c2ccc([N+](=O)[O-])cc2Cl)CC1 [NUCLEOZIN] | > 80 | 6.15 | –
CCOC(=O)C1=C[C@@H](OC(CC)CC)[C@H](NC(C)=O)[C@@H](N)C1 [OSELTAMIVIR] | > 80 | < 4.10 | inhibition (Influenza A virus H3N2 [2]): Active; Ratio EC50 [8]: >200; pEC50 (Influenza A virus H3N2 [3]): < 4.10; inhibition (Influenza A virus H3N2 [4]): Active; Activity (MDCK): inactive; inhibition (Influenza A virus H3N2 [5]): inactive; inhibition (Influenza A virus H3N2 [6]): Active; inhibition (Influenza A virus H3N2 [7]): inactive
